Measurements taken from ChEMBL document CHEMBL1240362, “Intrapulmonary pharmacokinetics of S-013420, a novel bicyclolide antibacterial, in healthy Japanese subjects” (Antimicrob Agents Chemother, 2010).
≈ marks a conversion by molar mass, not a printed value.

Tests used:
[1] = Ratio of alveolar macrophages AUC (0 to 24 hrs) to plasma AUC (0 to 24 hrs) in healthy human at 400 mg, po administered as single dose
[2] = Ratio of drug level in epithelial lining fluid to plasma in healthy human at […] administered as single dose after 2 hrs; assay type: ADME, organism-based; set-up: route oral; details: po
Procedure, shortened: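 For each subject, ELF or AM drug level after the single oral 400 mg dose is divided by the plasma level sampled at the BAL time (2-24 h). Ratios are summarized per four-subject group.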

[3] = Ratio of drug level in alveolar macrophages to plasma in healthy human at 400 mg, po administered as single dose after 24 hrs
[4] = Cmax in alveolar macrophages of healthy human at 400 mg, po administered as single dose
Homo sapiens [5] = experiment: Toxicity in healthy human assessed as other cellular fractions in bronchoalveolar fluid at […], po administered as single dose after 12 hrs; assay type: organism-based, Lung; set-up: route oral; details: in vivo
Procedure, shortened: (§1)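 Healthy Japanese male never-smokers, aged 20 to 45 years with normal BMI, got one open-label oral 400 mg suspension dose. Four subjects per time group had one fiber-optic bronchoscopic BAL at the assigned post-dose time. The first aliquot was discarded and the last three were pooled. BAL fluid was held on ice and spun at 400 × g for 5 min at 4°C. Pellet cells were counted by hemocytometer, with a differential count on a stained cytocentrifuge preparation.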

Homo sapiens [6] = experiment: Toxicity in healthy human assessed as other cellular fractions in bronchoalveolar fluid at […], po administered as single dose after 10 hrs; assay type: organism-based, Lung; set-up: route oral; details: in vivo
Procedure, shortened: as §1

[7] = Ratio of drug level in alveolar macrophages to plasma in healthy human at 400 mg, po administered as single dose after 6 hrs
Homo sapiens [8] = experiment: Toxicity in healthy human assessed as other cellular fractions in bronchoalveolar fluid at […], po administered as single dose after 6 hrs; assay type: organism-based, Lung; set-up: route oral; details: in vivo
Procedure, shortened: as §1

Homo sapiens [9] = experiment: Toxicity in healthy human assessed as eosinophil count in bronchoalveolar fluid at 400 mg, po administered as single dose after 8 hrs; details: in vivo
Staphylococcus aureus [10] = experiment: Antimicrobial activity against erythromycin-susceptible Staphylococcus aureus; assay type: functional
Homo sapiens [11] = experiment: Toxicity in healthy human assessed as eosinophil count in bronchoalveolar fluid at […], po administered as single dose after 2 hrs; assay type: organism-based, Lung; set-up: route oral; details: in vivo
Procedure, shortened: as §1

[12] = Drug level in epithelial lining fluid of healthy human at […], po administered as single dose after 12 hrs; assay type: ADME, organism-based; set-up: route oral; details: read-out: Drug uptake
Procedure, shortened: (§2)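 Four healthy male volunteers per BAL time (2-24 h) after one oral 400 mg suspension dose. Single bronchoscopic lavage; first aliquot discarded, next three pooled. Supernatant separated at 400 × g, 5 min, 4°C, and drug assayed by LC/MS/MS. ELF level = CBAL × urea plasma/urea BAL, with urea corrected for blood contamination via RBC ratio. PK parameters are model-independent, based on the mean concentration at each time.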

[13] = Plasma concentration in healthy human at […], po after 8 hrs; assay type: ADME, organism-based; set-up: route oral
Procedure, shortened: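 Healthy nonsmoking Japanese men, 20-45 y, given one oral 400 mg suspension dose. Blood drawn at 0-72 h, spun at 1,600 × g for 10 min at 4°C, plasma kept at −20°C. Drug measured by validated LC/MS/MS, linear 0.005-5 μg/ml. Values are mean ± SD, n = 28. Cmax, Tmax and t1/2,z are model-independent; AUC0-24 by trapezoidal method.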

[14] = Drug level in alveolar macrophages of healthy human at […], po administered as single dose after 2 hrs; assay type: ADME, organism-based, Macrophage; set-up: route oral; details: read-out: Drug uptake
Procedure, shortened: (§3)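 One oral 400 mg suspension dose; four volunteers lavaged at each time (2-24 h). Cell pellet from the pooled 2nd-4th aspirates was counted (hemocytometer, stained cytospin differential). Drug in cell suspension measured by HPLC, divided by AM volume assuming 2.42 μl/10^6 cells. Cmax and Tmax are model-independent, based on mean concentrations at each time.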

[15] = Ratio of AUC (0 to 24 hrs) in […] healthy epithelial lining fluid to MIC90 for Streptococcus pneumoniae; assay type: functional
[16] = Ratio of epithelial lining fluid AUC (0 to 24 hrs) to plasma AUC (0 to 24 hrs) in healthy human at 400 mg, po administered as single dose
Homo sapiens [17] = experiment: Toxicity in healthy human assessed as lymphocytes count in bronchoalveolar fluid at […], po administered as single dose after 10 hrs; assay type: organism-based, Lung; set-up: route oral; details: in vivo
Procedure, shortened: as §1

[18] = Ratio of AUC (0 to 24 hrs) in […] healthy epithelial lining fluid to MIC90 for Haemophilus influenzae; assay type: functional
[19] = Ratio of drug level in alveolar macrophages to plasma in healthy human at 400 mg, po administered as single dose after 4 hrs
Homo sapiens [20] = experiment: Toxicity in healthy human assessed as other cellular fractions in bronchoalveolar fluid at 400 mg, po administered as single dose after 4 hrs; details: in vivo
Homo sapiens [21] = experiment: Toxicity in healthy human assessed as alveolar macrophage count in bronchoalveolar fluid at 400 mg, po administered as single dose after 12 hrs; details: in vivo
[22] = Drug level in alveolar macrophages of healthy human at […], po administered as single dose after 24 hrs; assay type: ADME, organism-based, Macrophage; set-up: route oral; details: read-out: Drug uptake
Procedure, shortened: as §3

Haemophilus influenzae = experiment: Antimicrobial activity against Haemophilus influenzae; assay type: functional
[23] = AUC (0 to 24 hrs) in alveolar macrophages of healthy human at 400 mg, po administered as single dose by linear trapezoidal method
Staphylococcus aureus [24] = experiment: Antimicrobial activity against methicillin susceptible Staphylococcus aureus; assay type: functional
[25] = Ratio of AUC (0 to 24 hrs) in plasma of healthy human to MIC90 for Moraxella catarrhalis; assay type: functional
[26] = Tmax in plasma of healthy human at 400 mg, po administered as single dose
[27] = Drug level in alveolar macrophages of healthy human at […], po administered as single dose after 8 hrs; assay type: ADME, organism-based, Macrophage; set-up: route oral; details: read-out: Drug uptake
Procedure, shortened: as §3

Streptococcus pyogenes = experiment: Antimicrobial activity against Streptococcus pyogenes; assay type: functional
Homo sapiens [28] = experiment: Toxicity in healthy human assessed as other cellular fractions in bronchoalveolar fluid at 400 mg, po administered as single dose after 2 hrs; details: in vivo
[29] = Ratio of AUC (0 to 24 hrs) in […] healthy epithelial lining fluid to MIC90 for erythromycin-susceptible Staphylococcus aureus; assay type: functional
[30] = Ratio of drug level in epithelial lining fluid to plasma in healthy human at 400 mg, po administered as single dose after 24 hrs
Homo sapiens [31] = experiment: Toxicity in healthy human assessed as lymphocytes count in bronchoalveolar fluid at […], po administered as single dose after 8 hrs; assay type: organism-based, Lung; set-up: route oral; details: in vivo
Procedure, shortened: as §1

[32] = Drug level in epithelial lining fluid of healthy human at […], po administered as single dose after 10 hrs; assay type: ADME, organism-based; set-up: route oral; details: read-out: Drug uptake
Procedure, shortened: as §2

Kp [1]: 245
Kp at 2 h [2]: 26.3
Kp at 24 h [3]: 232
Cmax [4]: 176 µg/mL
Kp at 6 h [7]: 183
MIC90 (Staphylococcus aureus [10]): 0.25 µg/mL (≈ 0.297 µM)
concentration at 12 h [12]: 5.8 µg/mL
concentration at 8 h [13]: 0.441 µg/mL
concentration at 2 h [14]: 61 µg/mL
Kp [16]: 20.3
Kp at 4 h [19]: 201
concentration at 24 h [22]: 68 µg/mL
MIC90 (Haemophilus influenzae): 8 µg/mL (≈ 9.51 µM)
AUC(0-t) at 24 h [23]: 2560 µg·h/mL
MIC90 (Staphylococcus aureus [24]): ≤ 0.063 µg/mL
Tmax [26]: 2.27 h
concentration at 8 h [27]: 125 µg/mL
MIC90 (Streptococcus pyogenes): ≤ 0.063 µg/mL
Kp at 24 h [30]: 21.3
concentration at 10 h [32]: 10 µg/mL
Structure (SMILES): CC[C@H]1OC(=O)[C@H](C)C(=O)[C@H](C)[C@@H](O[C@@H]2O[C@H](C)C[C@H](N(C)C)[C@H]2O)[C@@]2(C)C[C@@H](C)/C(=N\C(C)=O)[C@H](C)[C@@H](OC/C(=N\OCc3ccc(-n4cccn4)nc3)CO2)[C@]1(C)O [MODITHROMYCIN]
Activity (Homo sapiens [5]): 0%
Activity (Homo sapiens [6]): 0.5%
Activity (Homo sapiens [8]): 0.1%
Activity (Homo sapiens [9]): 0.3%
Activity (Homo sapiens [11]): 0%
RatioAUC/MIC [15]: 1699.2
Activity (Homo sapiens [17]): 13.6%
RatioAUC/MIC [18]: 26.6
Activity (Homo sapiens [20]): 0%
Activity (Homo sapiens [21]): 85.9%
RatioAUC/MIC [25]: 20.9
Activity (Homo sapiens [28]): 0%
RatioAUC/MIC [29]: 849.6
Activity (Homo sapiens [31]): 9.3%
